The record followed here is ChEMBL document CHEMBL3272265, “Interferon inducing activities of derivatives of 1,3-dimethyl-4-(3-dimethylaminopropylamino)-1H-pyrazolo(3,4-b)quinoline and related compounds” (J Med Chem, 1976).

The subject of data set [1] is Mus musculus. Put plainly: Toxicity in CD-1 mouse at 400 mg/kg, po. It is filed as organism-based. Further details: dose 400 mg/kg, route oral. To be noted: in vivo.
The subject of data set [2] is Mus musculus. The data set can be described thus: Induction of interferon level in CD-1 mouse serum at 100 mg/kg, po after 18 to 20 hrs by vesicular stomatitis virus plaque reduction assay. More on the design: dose 100 mg/kg. It is filed as functional, organism-based. The essentials:
(§1)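 Dosing was oral or ip in 15-g female CD-1 mice, at least three per dose level, with compound in sterile distilled water as a solution or suspension. Pooled sera were collected 18–20 hr after dosing. Interferon units/ml were quantified by a plaque reduction assay on mouse L cells with vesicular stomatitis virus challenge, run against an NIAID reference mouse interferon standard.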
(In a plaque reduction assay, fewer plaques than in the control indicate reduced infectivity or spread.)

Data set [3] relates to Mus musculus. The data set can be described thus: Induction of interferon level in CD-1 mouse serum at 9 mg/kg, ip after 18 to 20 hrs by vesicular stomatitis virus plaque reduction assay. The class given is functional, organism-based. More on the design: dose 9 mg/kg. The essentials: as §1
Data set [4] has as its system Mus musculus. The data set can be described thus: Induction of interferon level in CD-1 mouse serum at 17 mg/kg, ip after 18 to 20 hrs by vesicular stomatitis virus plaque reduction assay. It is filed as functional, organism-based. More on the design: dose 17 mg/kg. An outline of the steps:
as §1

For data set [5], the system named is Mus musculus. The data set can be described thus: Toxicity in CD-1 mouse at 300 mg/kg, ip. Further details: dose 300 mg/kg, route intraperitoneal. The class given is organism-based. To be noted: in vivo.
Data set [6] relates to Mus musculus. The data set can be described thus: Induction of interferon level in CD-1 mouse serum at 200 mg/kg, po after 18 to 20 hrs by vesicular stomatitis virus plaque reduction assay. It is filed as functional, organism-based. Further details: dose 200 mg/kg. The essentials: as §1
For data set [7], the system named is Mus musculus. Put plainly: Induction of interferon level >= 32 units/mL in ip dosed CD-1 mouse serum after 18 to 20 hrs by vesicular stomatitis virus plaque reduction assay. The class given is functional. To be noted: CD-1, Serum, read-out: MED. The essentials: (§2)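 Female CD-1 mice (15 g; at least three per dose) received compound dissolved or suspended in sterile distilled water, orally or ip. They were bled 18–20 hr later and sera pooled. Interferon was titrated by plaque reduction in mouse L cells challenged with vesicular stomatitis virus, with an NIAID reference mouse interferon standard. MED was the lowest dose giving ≥32 units/ml. Top doses were 400 mg/kg po and 300 mg/kg ip.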

The subject of data set [8] is Mus musculus. The data set can be described thus: Induction of interferon level in CD-1 mouse serum at 400 mg/kg, po after 18 to 20 hrs by vesicular stomatitis virus plaque reduction assay. The class given is functional, organism-based. More on the design: dose 400 mg/kg. The essentials: as §1
Data set [9] concerns Mus musculus. Put plainly: Induction of interferon level >= 32 units/mL in po dosed CD-1 mouse serum after 18 to 20 hrs by vesicular stomatitis virus plaque reduction assay. The class given is functional. To be noted: CD-1, Serum, read-out: MED. The essentials: as §2
Data set [10] is filed under the species Mus musculus. Put plainly: Acute toxicity in CD-1 mouse. It is filed as organism-based. To be noted: in vivo.
Data set [11] concerns Mus musculus. Put plainly: Acute toxicity in CD-1 mouse at 1600 mg/kg, po. To be noted: in vivo. More on the design: dose 1600 mg/kg, route oral. The class given is organism-based.
Data set [12] has as its system Mus musculus. Put plainly: Acute toxicity in CD-1 mouse at 250 mg/kg, ip. It is filed as organism-based. Further details: dose 250 mg/kg, route intraperitoneal. To be noted: in vivo.

Molecules are shown by their SMILES. The source made the active and inactive calls. The rule behind the calls is not given here.

As for `COc1ccc(Cl)c2c(NCCCN(C)C)c3c(C)nn(C)c3nc12.Cl`, in the data set on Mus musculus [1], the Activity result is “Toxic”. The outcome with Mus musculus [2] was inactive.
Take `Cc1nn(C)c2nc3ccccc3c(NCCc3ccncc3)c12.Cl`: the outcome in the data set with Mus musculus [3] and in the data set on Mus musculus [4] was inactive. Besides, in the data set with Mus musculus [5], the Activity result is “Toxic”.
On to `COc1cc2nc3c(c(C)nn3C)c(NCCCN(C)C)c2c(OC)c1OC.Cl`, for which the Activity entry in the data set with Mus musculus [1] is recorded as “Toxic”. For the same compound, in the data set with Mus musculus [6], the result was inactive.
Consider `Cc1nn(CCCN(C)C)c2nc3ccccc3c(Cl)c12.Cl`, for which the result in the data set on Mus musculus [4] was inactive. Further, the Activity result in the data set with Mus musculus [5] is reported as “Toxic”.
For the compound `Cc1ccc2c(NCCCN(C)C)c3c(C)nn(C)c3nc2c1.Cl`, the minimal effective dose in the data set with Mus musculus [7] and in the data set with Mus musculus [9] was 50 mg/kg in each case. In addition, in the data set on Mus musculus [8], the outcome was inactive. Besides, the Activity entry in the data set filed under Mus musculus [10] is “Toxic”.
For `Cc1nn(CCNCCCN(C)C)c2nc3ccccc3c(NCCCN(C)C)c12.Cl`, in the data set with Mus musculus [3], the outcome was inactive. In addition, the Activity entry with Mus musculus [5] was “Toxic”.
Take `Cc1nn(C)c2nc3ccccc3c(NCCCN(C)C)c12.Cl`: the values for the minimal effective dose in the data set with Mus musculus [7] and with Mus musculus [9] were 100 mg/kg and 200 mg/kg, respectively. Also, the Activity result in the data set with Mus musculus [11] and with Mus musculus [12] was “Toxic” in each case.
